Assay results reported in ChEMBL document CHEMBL1649387, “Synthesis and evaluation of quinonoid compounds against tumor cell lines” (Eur J Med Chem, 2011).
Active and inactive are the calls of the source. The rule behind the calls is not given here.

Key:
HCT-8 [1] = experiment: DNA damage index, DNA damage in human HCT8 cells to DNA damage in human HL60 cells with FPG/ENDO3 DNA repair enzymes; type: functional
Method in brief: (§1)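 Cells treated 12 h, then alkaline comet slides washed in enzyme buffer (40 mM HEPES, 100 mM KCl, 0.5 mM Na2EDTA, 0.2 mg/mL BSA, pH 8.0). Slides then incubated with FPG (30 min, 37 °C) or ENDOIII (45 min, 37 °C). Enzyme-sensitive sites = total breaks minus buffer-only breaks. 100 cells scored per group. NAC pretreatment 5 mM. Mean ± S.E.M. of three experiments.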

HCT-8 [2] = experiment: Induction of lipid peroxidation in human HCT8 cells assessed as increase in TBARS formation at 5 uM after 24 hrs; type: functional, cell-based
Method in brief: (§2)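 Cells treated 24 h, with or without 24 h pretreatment with 5 mM NAC. Cells lysed with Tris-HCl (15 mM, 1 h) and heated with TCA/HCl/thiobarbituric acid for 15 min at 100 °C, then centrifuged. TBARS read at 532 nm against hydrolyzed 1,1,3,3-tetramethoxypropane standard and normalized to protein.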

SF-295 [3] = experiment: DNA damage index, DNA damage in human SF295 cells to DNA damage in human HL60 cells with FPG/ENDO3 DNA repair enzymes in presence of […]; type: functional; method in brief: as §1
HL-60 [4] = experiment: Induction of lipid peroxidation in human HL60 cells assessed as increase in TBARS formation at 5 uM after 24 hrs in presence of […]; type: functional, cell-based; method in brief: as §2
SF-295 [5] = experiment: DNA damage index, DNA damage in human SF295 cells to DNA damage in human HL60 cells with FPG/ENDO3 DNA repair enzymes; type: functional; method in brief: as §1
MDA-MB-435 [6] = experiment: Induction of lipid peroxidation in human MDA-MB-435 cells assessed as increase in TBARS formation at 5 uM after 24 hrs in presence of […]; type: functional, cell-based; method in brief: as §2
SF-295 [7] = experiment: Induction of lipid peroxidation in human SF295 cells assessed as increase in TBARS formation at 5 uM after 24 hrs in presence of […]; type: functional, cell-based; method in brief: as §2
MDA-MB-435 [8] = experiment: Induction of lipid peroxidation in human MDA-MB-435 cells assessed as increase in TBARS formation at 5 uM after 24 hrs; type: functional, cell-based; method in brief: as §2
MDA-MB-435 [9] = experiment: DNA damage index, DNA damage in human MDA-MB-435 cells to DNA damage in human HL60 cells with FPG/ENDO3 DNA repair enzymes; type: functional; method in brief: as §1
HCT-8 [10] = experiment: Induction of lipid peroxidation in human HCT8 cells assessed as increase in TBARS formation at 5 uM after 24 hrs in presence of […]; type: functional, cell-based; method in brief: as §2
HL-60 [11] = experiment: DNA damage index, DNA damage in human HL60 cells to DNA damage in human HL60 cells with FPG/ENDO3 DNA repair enzymes in presence of […]; type: functional; method in brief: as §1
SF-295 [12] = experiment: Induction of lipid peroxidation in human SF295 cells assessed as increase in TBARS formation at 5 uM after 24 hrs; type: functional, cell-based; method in brief: as §2
HL-60 [13] = experiment: DNA damage index, DNA damage in human HL60 cells to DNA damage in human HL60 cells with FPG/ENDO3 DNA repair enzymes; type: functional; method in brief: as §1
HCT-8 [14] = experiment: DNA damage index, DNA damage in human HCT8 cells to DNA damage in human HL60 cells with FPG/ENDO3 DNA repair enzymes in presence of […]; type: functional; method in brief: as §1
HL-60 [15] = experiment: Induction of lipid peroxidation in human HL60 cells assessed as increase in TBARS formation at 5 uM after 24 hrs; type: functional, cell-based; method in brief: as §2
PBMC = experiment: Cytotoxicity against human PBMC cells after 72 hrs by Alamar Blue assay; type: cell-based
MDA-MB-435 [16] = experiment: DNA damage index, DNA damage in human MDA-MB-435 cells to DNA damage in human HL60 cells with FPG/ENDO3 DNA repair enzymes in presence of […]; type: functional; method in brief: as §1
HL-60 [17] = experiment: Induction of apoptosis in human HL60 cells assessed as cell viability at 5 uM after 24 hrs by trypan blue exclusion assay in presence of […]; type: functional, cell-based
Method in brief: (§3)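 Cells incubated 24 h, with or without 24 h pretreatment with 5 mM NAC. Viability determined by trypan blue dye exclusion.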

HCT-8 [18] = experiment: Induction of apoptosis in human HCT8 cells assessed as cell viability at 5 uM after 24 hrs by trypan blue exclusion assay; type: functional, cell-based; method in brief: as §3
SF-295 [19] = experiment: Genotoxicity in human SF295 cells assessed as DNA strand breaks at 5 uM after 24 hrs by comet assay in presence of […]; type: functional, cell-based
Method in brief: (§4)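 Cells treated 24 h, with or without 24 h pretreatment with 5 mM NAC. Cells embedded in 0.75% low-melt agarose and lysed (pH 10.0, 4 °C, ≥1 h). DNA unwound 20 min in 300 mM NaOH/1 mM EDTA (pH >13), then electrophoresed 20 min at 0.86 V/cm and stained with ethidium bromide. 100 cells scored visually into classes 0–4 to give damage index.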

SF-295 [20] = experiment: Induction of apoptosis in human SF295 cells assessed as cell viability at 5 uM after 24 hrs by trypan blue exclusion assay in presence of […]; type: functional, cell-based; method in brief: as §3
HL-60 [21] = experiment: Cytotoxicity against human HL60 cells after 72 hrs by MTT assay; type: functional, cell-based; settings: HL-60, 72 h
MDA-MB-435 [22] = experiment: Cytotoxicity against human MDA-MB-435 cells after 72 hrs by MTT assay; type: functional, cell-based; settings: MDA-MB-435, 72 h
HCT-8 [23] = experiment: Genotoxicity in human HCT8 cells assessed as DNA strand breaks at 5 uM after 24 hrs by comet assay; type: functional, cell-based; method in brief: as §4
HCT-8 [24] = experiment: Induction of apoptosis in human HCT8 cells assessed as cell viability at 5 uM after 24 hrs by trypan blue exclusion assay in presence of […]; type: functional, cell-based; method in brief: as §3
MDA-MB-435 [25] = experiment: Genotoxicity in human MDA-MB-435 cells assessed as DNA strand breaks at 5 uM after 24 hrs by comet assay in presence of […]; type: functional, cell-based; method in brief: as §4
HL-60 [26] = experiment: Genotoxicity in human HL60 cells assessed as DNA strand breaks at 5 uM after 24 hrs by comet assay; type: functional, cell-based; method in brief: as §4
HL-60 [27] = experiment: Genotoxicity in human HL60 cells assessed as DNA strand breaks at 5 uM after 24 hrs by comet assay in presence of […]; type: functional, cell-based; method in brief: as §4
MDA-MB-435 [28] = experiment: Induction of apoptosis in human MDA-MB-435 cells assessed as cell viability at 5 uM after 24 hrs by trypan blue exclusion assay in presence of […]; type: functional, cell-based; method in brief: as §3
SF-295 [29] = experiment: Cytotoxicity against human SF295 cells after 72 hrs by MTT assay; type: functional, cell-based; settings: SF-295, 72 h
SF-295 [30] = experiment: Genotoxicity in human SF295 cells assessed as DNA strand breaks at 5 uM after 24 hrs by comet assay; type: functional, cell-based; method in brief: as §4
MDA-MB-435 [31] = experiment: Induction of apoptosis in human MDA-MB-435 cells assessed as cell viability at 5 uM after 24 hrs by trypan blue exclusion assay; type: functional, cell-based; method in brief: as §3
MDA-MB-435 [32] = experiment: Genotoxicity in human MDA-MB-435 cells assessed as DNA strand breaks at 5 uM after 24 hrs by comet assay; type: functional, cell-based; method in brief: as §4
HCT-8 [33] = experiment: Cytotoxicity against human HCT8 cells after 72 hrs by MTT assay; type: functional, cell-based; settings: HCT-8, 72 h
HL-60 [34] = experiment: Induction of apoptosis in human HL60 cells assessed as cell viability at 5 uM after 24 hrs by trypan blue exclusion assay; type: functional, cell-based; method in brief: as §3
HCT-8 [35] = experiment: Genotoxicity in human HCT8 cells assessed as DNA strand breaks at 5 uM after 24 hrs by comet assay in presence of […]; type: functional, cell-based; method in brief: as §4
SF-295 [36] = experiment: Induction of apoptosis in human SF295 cells assessed as cell viability at 5 uM after 24 hrs by trypan blue exclusion assay; type: functional, cell-based; method in brief: as §3

| Structure (SMILES) | Ratio (HCT-8 [1]) | Activity (HCT-8 [2]) | Ratio (SF-295 [3]) | Activity (HL-60 [4]) | Ratio (SF-295 [5]) | Activity (MDA-MB-435 [6]) | Activity (SF-295 [7]) | Activity (MDA-MB-435 [8]) | Ratio (MDA-MB-435 [9]) | Activity (HCT-8 [10]) | Ratio (HL-60 [11]) | Activity (SF-295 [12]) | Ratio (HL-60 [13]) | Ratio (HCT-8 [14]) | Activity (HL-60 [15]) | IC50 (PBMC) | Ratio (MDA-MB-435 [16]) | also measured |
| --- | --- | --- | --- | --- | --- | --- | --- | --- | --- | --- | --- | --- | --- | --- | --- | --- | --- | --- |
| CC1(C)CC2=C(O1)c1ccccc1C(=O)C2=O [NOR-BETA-LAPACHONE] | 63.25 | Active | 9.18 | inactive | 63.81 | inactive | inactive | Active | 78.52 | inactive | 12.36 | Active | 67.19 | 10.48 | Active | > 21900 nM | 7.49 |  |
| CC1(C)OC2=C(C(=O)C(=O)c3ccccc32)[C@H](n2cc(-c3ccc(F)cc3)nn2)[C@H]1Br |  | Active |  | inactive |  | inactive | inactive | Active |  | inactive |  | Active |  |  | Active | 3370 nM |  | Activity (HL-60 [17]): inactive; Activity (HCT-8 [18]): Active; Activity (SF-295 [19]): inactive; Activity (SF-295 [20]): inactive; IC50 (HL-60 [21]): 1200 nM; IC50 (MDA-MB-435 [22]): 1200 nM; Activity (HCT-8 [23]): Active; Activity (HCT-8 [24]): inactive; Activity (MDA-MB-435 [25]): inactive; Activity (HL-60 [26]): Active; Activity (HL-60 [27]): inactive; Activity (MDA-MB-435 [28]): inactive; IC50 (SF-295 [29]): 1760 nM; Activity (SF-295 [30]): Active; Activity (MDA-MB-435 [31]): Active; Activity (MDA-MB-435 [32]): Active; IC50 (HCT-8 [33]): 2260 nM; Activity (HL-60 [34]): Active; Activity (HCT-8 [35]): inactive; Activity (SF-295 [36]): Active |
| CC1(C)CCC2=C(O1)c1ccccc1C(=O)C2=O [LAPACHONE] | 72.41 | Active | 8.72 | inactive | 58.75 | inactive | inactive | Active | 83.17 | inactive | 8.33 | Active | 61.36 | 11.41 | Active | > 20600 nM | 5.16 |  |
